Reference: ChEMBL document CHEMBL3351404, “Structure-Activity Studies Reveal the Oxazinone Ring Is a Determinant of Cytochrome P450 2B6 Activity Toward Efavirenz” (ACS Med Chem Lett, 2014)

Legend:
Cytochrome P450 2D6 [1] = target: T1, Cytochrome P450 2D6 (Homo sapiens, UniProt P10635); experiment: Drug metabolism assessed as CYP2D6 (unknown origin)-mediated compound formation at 10 uM incubated for 60 mins in presence of NADPH by uHPLC-MS/MS method; assay type: ADME; conditions: 1 h
In short: (§1)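 Individual cDNA-expressed human P450s (CYP2B6 in insect microsomes) were incubated separately with each analogue at 10 μM. The enzyme panel covers the major drug-metabolizing P450s. Products were monitored as the metabolites first found in human liver microsome incubations, identified by m/z and retention time.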

Cytochrome P450 1A2 [2] = target: T2, Cytochrome P450 1A2 (Homo sapiens, UniProt P05177); experiment: Drug metabolism assessed as CYP1A2 (unknown origin)-mediated compound formation at 10 uM incubated for 60 mins in presence of NADPH by uHPLC-MS/MS method; assay type: ADME; conditions: 1 h; in short: as §1
T2 sequence (P05177 whole entry): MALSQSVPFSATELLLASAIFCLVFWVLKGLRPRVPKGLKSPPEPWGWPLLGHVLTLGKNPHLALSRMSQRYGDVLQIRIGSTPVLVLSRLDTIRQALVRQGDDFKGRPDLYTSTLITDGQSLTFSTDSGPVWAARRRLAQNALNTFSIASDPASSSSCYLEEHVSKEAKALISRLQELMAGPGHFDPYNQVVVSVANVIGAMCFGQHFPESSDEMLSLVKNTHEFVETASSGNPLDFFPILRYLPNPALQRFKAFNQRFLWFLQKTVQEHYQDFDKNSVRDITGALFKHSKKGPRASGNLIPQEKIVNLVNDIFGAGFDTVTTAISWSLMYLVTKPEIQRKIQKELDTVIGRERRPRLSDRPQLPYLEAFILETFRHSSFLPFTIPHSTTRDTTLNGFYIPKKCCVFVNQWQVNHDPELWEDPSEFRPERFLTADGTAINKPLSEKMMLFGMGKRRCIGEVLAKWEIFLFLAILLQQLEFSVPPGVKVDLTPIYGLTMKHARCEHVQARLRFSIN

Cytochrome P450 2C19 [3] = target: T3, Cytochrome P450 2C19 (Homo sapiens, UniProt P33261); experiment: Drug metabolism assessed as CYP2C19 (unknown origin)-mediated compound formation at 10 uM incubated for 60 mins in presence of NADPH by uHPLC-MS/MS method; assay type: ADME; conditions: 1 h; in short: as §1
T3 sequence (P33261 whole entry): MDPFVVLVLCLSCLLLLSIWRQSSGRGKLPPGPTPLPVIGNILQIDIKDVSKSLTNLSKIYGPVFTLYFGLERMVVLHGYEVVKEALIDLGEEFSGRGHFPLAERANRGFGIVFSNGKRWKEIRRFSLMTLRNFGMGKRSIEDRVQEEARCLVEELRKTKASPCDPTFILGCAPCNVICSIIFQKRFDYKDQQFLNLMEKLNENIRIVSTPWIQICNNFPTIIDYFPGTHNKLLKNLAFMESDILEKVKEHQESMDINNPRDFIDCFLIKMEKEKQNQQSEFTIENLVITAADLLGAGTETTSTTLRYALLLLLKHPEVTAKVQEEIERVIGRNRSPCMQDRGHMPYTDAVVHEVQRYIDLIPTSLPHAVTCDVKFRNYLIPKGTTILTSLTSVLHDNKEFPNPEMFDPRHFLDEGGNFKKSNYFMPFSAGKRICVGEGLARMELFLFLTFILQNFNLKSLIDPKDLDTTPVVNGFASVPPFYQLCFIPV

Liver microsome [4] = experiment: Drug metabolism in pooled human liver microsomes assessed as compound formation at 10 uM incubated for 60 mins in presence of NADPH by uHPLC-MS/MS method; assay type: ADME; conditions: 1 h
In short: (§2)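 Metabolite identification in human liver microsome incubations with 10 μM substrate. Products were assigned by m/z (monooxygenated, dihydroxylated, N-dealkylated), uHPLC retention time and MS/MS fragment ions. Parallel incubations in isotopic water located the inserted oxygen from +2 shifts in fragment masses.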

Liver microsome [5] = experiment: Drug metabolism in pooled human liver microsomes assessed as mono-oxygenated metabolite formation at 10 uM incubated for 60 mins in presence of NADPH by uHPLC-MS/MS method; assay type: ADME; conditions: 1 h; in short: as §2
[6] = Retention time of the compound by uHPLC-MS/MS method; assay type: physicochemical; in short: as §2
Cytochrome P450 2C19 [7] = target: T3, Cytochrome P450 2C19; experiment: Drug metabolism assessed as CYP2C19 (unknown origin)-mediated metabolite formation at 10 uM incubated for 60 mins in presence of NADPH by uHPLC-MS/MS method; assay type: ADME; conditions: 1 h; in short: as §1
Cytochrome P450 1A2 [8] = target: T2, Cytochrome P450 1A2; experiment: Drug metabolism assessed as CYP1A2 (unknown origin)-mediated metabolite formation at 10 uM incubated for 60 mins in presence of NADPH by uHPLC-MS/MS method; assay type: ADME; conditions: 1 h; in short: as §1
Cytochrome P450 2B6 [9] = target: T4, Cytochrome P450 2B6 (Homo sapiens, UniProt P20813); experiment: Inhibition of CYP2B6 (unknown origin) assessed as reduction in hydroxybupropion formation at 10 uM incubated for 10 mins by uHPLC-MS/MS method; assay type: ADME; conditions: 10 min, 10 µM
T4 sequence (P20813 whole entry): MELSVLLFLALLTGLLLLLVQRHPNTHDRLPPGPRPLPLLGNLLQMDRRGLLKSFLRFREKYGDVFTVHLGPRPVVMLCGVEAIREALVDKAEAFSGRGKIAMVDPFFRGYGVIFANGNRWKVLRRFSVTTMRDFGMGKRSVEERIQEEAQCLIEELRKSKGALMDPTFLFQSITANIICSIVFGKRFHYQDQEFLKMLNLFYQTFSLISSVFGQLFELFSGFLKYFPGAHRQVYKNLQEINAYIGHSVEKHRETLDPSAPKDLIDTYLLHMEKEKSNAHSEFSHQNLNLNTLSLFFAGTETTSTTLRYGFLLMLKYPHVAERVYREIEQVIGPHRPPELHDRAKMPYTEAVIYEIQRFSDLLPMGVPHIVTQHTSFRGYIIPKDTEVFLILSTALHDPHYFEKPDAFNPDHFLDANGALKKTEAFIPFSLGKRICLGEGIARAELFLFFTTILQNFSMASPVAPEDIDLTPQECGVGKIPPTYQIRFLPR
In short: (§3)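 CYP2B6 insect microsomes were coincubated with the probe substrate bupropion plus test compound at 10 μM. Hydroxybupropion formation was measured and compared with a vehicle control.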

Cytochrome P450 2B6 [10] = target: T4, Cytochrome P450 2B6; experiment: Drug metabolism assessed as CYP2B6 (unknown origin)-mediated metabolite formation at 10 uM incubated for 60 mins in presence of NADPH by uHPLC-MS/MS method; assay type: ADME; conditions: 1 h; in short: as §1
Cytochrome P450 2B6 [11] = target: T4, Cytochrome P450 2B6; experiment: Activity of CYP2B6 (unknown origin) assessed as maximum depletion rate constant pre-incubated for 5 mins in presence of NADPH by uHPLC-MS/MS based substrate depletion kinetics assay; assay type: ADME
In short: (§4)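 cDNA-expressed CYP2B6 in insect microsomes. Parent loss was followed over time by substrate depletion, chosen because several metabolites form. Km and maximum depletion rate constant (kdep max, min–1) were derived from depletion kinetics, and Vmax was expressed as pmol/min/pmol P450.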

CYP2B6 [12] = target: T5, CYP2B6 (Homo sapiens, UniProt P20813); experiment: Activity of CYP2B6 (unknown origin) pre-incubated for 5 mins in presence of NADPH by uHPLC-MS/MS based substrate depletion kinetics assay; assay type: ADME; conditions: CYP2B6 enzyme (unknown origin); in short: as §4
T5 sequence (P20813 whole entry): T4 sequence (P20813 whole entry)

Cytochrome P450 3A5 = Cytochrome P450 3A5 (Homo sapiens, UniProt P20815); experiment: Drug metabolism assessed as CYP3A5 (unknown origin)-mediated metabolite formation at 10 uM incubated for 60 mins in presence of NADPH by uHPLC-MS/MS method; conditions: 1 h
Chain of Cytochrome P450 3A5 (P20815 whole entry, looked up): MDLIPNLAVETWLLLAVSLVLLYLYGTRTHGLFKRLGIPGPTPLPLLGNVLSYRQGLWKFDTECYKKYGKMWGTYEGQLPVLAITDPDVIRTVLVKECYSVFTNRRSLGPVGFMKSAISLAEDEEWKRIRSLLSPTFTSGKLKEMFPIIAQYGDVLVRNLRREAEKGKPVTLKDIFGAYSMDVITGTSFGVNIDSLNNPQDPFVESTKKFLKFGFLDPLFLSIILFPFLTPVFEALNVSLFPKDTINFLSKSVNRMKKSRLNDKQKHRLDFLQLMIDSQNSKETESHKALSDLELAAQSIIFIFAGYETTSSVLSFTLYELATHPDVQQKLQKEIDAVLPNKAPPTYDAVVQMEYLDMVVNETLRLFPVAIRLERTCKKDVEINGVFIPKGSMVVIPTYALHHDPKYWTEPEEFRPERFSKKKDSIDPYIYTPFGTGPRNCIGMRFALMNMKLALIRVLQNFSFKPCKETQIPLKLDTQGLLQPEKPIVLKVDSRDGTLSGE

Cytochrome P450 2B6 [13] = target: T4, Cytochrome P450 2B6; experiment: Activity of CYP2B6 (unknown origin) assessed per pmol protein pre-incubated for 5 mins in presence of NADPH by uHPLC-MS/MS based substrate depletion kinetics assay; assay type: ADME; in short: as §4
Liver microsome [14] = experiment: Drug metabolism in pooled human liver microsomes assessed as N-dealkylated metabolite formation at 10 uM incubated for 60 mins in presence of NADPH by uHPLC-MS/MS method; assay type: ADME; conditions: 1 h; in short: as §2
CYP2B6 [15] = target: T5, CYP2B6; experiment: Inhibition of CYP2B6 (unknown origin) assessed as reduction in hydroxybupropion formation by measuring remaining enzyme activity at 10 uM incubated for 10 mins by uHPLC-MS/MS method; assay type: ADME; conditions: probe bupropion (hydroxybupropion formation), read-out: Activity; in short: as §3
Cytochrome P450 2D6 [16] = target: T1, Cytochrome P450 2D6; experiment: Drug metabolism assessed as CYP2D6 (unknown origin)-mediated metabolite formation at 10 uM incubated for 60 mins in presence of NADPH by uHPLC-MS/MS method; assay type: ADME; conditions: 1 h; in short: as §1
Liver microsome [17] = experiment: Drug metabolism in pooled human liver microsomes assessed as mono-oxygenated metabolite formation at 10 uM incubated for 60 mins in presence of NADPH and using isotopic water by uHPLC-MS/MS method; assay type: ADME; conditions: 1 h; in short: as §2

T1 sequence (P10635 whole entry): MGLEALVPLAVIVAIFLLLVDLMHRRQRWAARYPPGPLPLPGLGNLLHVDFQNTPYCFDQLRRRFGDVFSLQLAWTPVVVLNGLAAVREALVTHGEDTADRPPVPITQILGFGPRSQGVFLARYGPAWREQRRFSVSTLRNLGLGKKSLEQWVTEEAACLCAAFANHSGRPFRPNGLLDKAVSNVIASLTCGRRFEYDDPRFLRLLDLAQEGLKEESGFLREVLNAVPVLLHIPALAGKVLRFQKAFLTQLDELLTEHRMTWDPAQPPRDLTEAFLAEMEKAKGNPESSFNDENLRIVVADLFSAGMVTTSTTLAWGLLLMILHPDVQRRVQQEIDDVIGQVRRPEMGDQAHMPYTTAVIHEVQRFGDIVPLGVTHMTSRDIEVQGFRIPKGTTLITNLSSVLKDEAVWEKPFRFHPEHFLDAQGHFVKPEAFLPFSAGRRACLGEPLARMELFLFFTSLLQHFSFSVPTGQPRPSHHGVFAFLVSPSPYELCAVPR

SMILES	Drug metabolism (Cytochrome P450 2D6 [1])	Drug metabolism (Cytochrome P450 1A2 [2])	Drug metabolism (Cytochrome P450 2C19 [3])	Drug metabolism (Liver microsome [4])	Drug metabolism (Liver microsome [5])	Retention_time [6] [min]	Drug metabolism (Cytochrome P450 2C19 [7])	Drug metabolism (Cytochrome P450 1A2 [8])	inhibition (INH) (Cytochrome P450 2B6 [9])	Drug metabolism (Cytochrome P450 2B6 [10])	K (Cytochrome P450 2B6 [11]) [min⁻¹]	Km (CYP2B6 [12]) [µM]	Drug metabolism (Cytochrome P450 3A5)	Vmax (Cytochrome P450 2B6 [13]) [pmol/min]	Drug metabolism (Liver microsome [14])	activity at 10 min, 10 µM (CYP2B6 [15]) [%]	Drug metabolism (Cytochrome P450 2D6 [16])	Drug metabolism (Liver microsome [17])
Nc1ccc(Cl)cc1[C@@](O)(C#CC1CC1)C(F)(F)F	metabolite_detected	metabolite_detected	metabolite_detected	metabolite_detected	metabolite_detected	7.31	metabolite_detected	metabolite_detected	Active									
Nc1ccc(Cl)cc1[C@](O)(C#CC1CC1)C(F)(F)F	metabolite_detected	metabolite_detected	metabolite_detected	metabolite_detected	metabolite_detected	7.25	metabolite_detected	metabolite_detected	Active									
O=C1Nc2ccc(Cl)cc2[C@@](/C=C/C2CC2)(C(F)(F)F)O1					metabolite_detected			metabolite_detected		metabolite_detected	0.0057	0.23	metabolite_detected	0.13				
COc1ccc(CNc2ccc(Cl)cc2[C@@](O)(C#CC2CC2)C(F)(F)F)cc1							metabolite_detected	metabolite_detected							metabolite_detected	52	metabolite_detected	
COc1ccc(CNc2ccc(Cl)cc2[C@](O)(C#CC2CC2)C(F)(F)F)cc1							metabolite_detected	metabolite_detected							metabolite_detected	62	metabolite_detected	
FC(F)(F)[C@@]1(C#CC2CC2)OCNc2ccc(Cl)cc21					metabolite_detected		metabolite_detected			metabolite_detected	0.14	0.22		3.2		2		metabolite_detected
O=C1Nc2ccc(Cl)cc2[C@@](/C=C/C2(O)CC2)(C(F)(F)F)O1				metabolite_detected		4.98												
